Experimental data published in ChEMBL document CHEMBL1649422, “Synthesis and molecular modeling of novel tetrahydro-β-carboline derivatives with phosphodiesterase 5 inhibitory and anticancer properties” (J Med Chem, 2011).

How the values were obtained:
[1] = biological target: T1, cGMP-specific 3',5'-cyclic phosphodiesterase (Homo sapiens, UniProt O76074); experiment: Inhibition of human recombinant PDE5 at 10 uM after 30 mins by fluorescence polarization assay
MDA-MB-231 [2] = experiment: Growth inhibition of human MDA-MB-231 cells at 10 uM after 72 hrs by luminescence assay; format: functional; details: MDA-MB-231, 72 h
[3] = biological target: T1, cGMP-specific 3',5'-cyclic phosphodiesterase; experiment: Inhibition of human recombinant PDE5 after 30 mins by fluorescence polarization assay
Procedure, shortened: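 Recombinant human PDE5A at 12.5 units/mL was preincubated 30 min with compound or vehicle. Then 50 nM TAMRA-cGMP was added and the mix incubated 1.5 h at 30 °C. IMAP binding reagent was added for 30 min at 30 °C and fluorescence polarization read. IC50 came from a 10-concentration series in quadruplicate, fitted to a four-parameter logistic.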

MDA-MB-231 [4] = experiment: Growth inhibition of human MDA-MB-231 cells after 72 hrs by luminescence assay; format: functional, cell-based; details: MDA-MB-231, 72 h
Procedure, shortened: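 MDA-MB-231 cells grown in RPMI 1640 with 5% FBS, 2 mM glutamine and antibiotics at 37 °C, 5% CO2. Cells were harvested at 70–90% confluence, used only if viability >95%, and seeded at 5000 cells/well. Dosing followed 18–24 h later, with final DMSO 0.1%. Viability was read after 72 h by CellTiter-Glo luminescence. IC50 came from eight concentrations in quadruplicate, fitted to a four-parameter logistic.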

| SMILES | inhibition [1] [%] | inhibition at 10 µM (MDA-MB-231 [2]) [%] | IC50 [3] [nM] | IC50 (MDA-MB-231 [4]) [nM] |
| --- | --- | --- | --- | --- |
| CC(C)(C)N1CC(=O)N2[C@@H](c3c(Cl)cccc3Cl)c3[nH]c4ccccc4c3C[C@H]2C1=O | 21 | 20 |  |  |
| COC(=O)[C@H]1Cc2c([nH]c3ccccc23)[C@@H](c2c(Cl)cccc2Cl)N1C(=O)CCl | 27 | 15 |  |  |
| CC(C)(C)N1CC(=O)N2[C@H](c3ccc(Cl)c(Cl)c3)c3[nH]c4ccccc4c3C[C@H]2C1=O | 85 | 50 | 1270 |  |
| CC(C)(C)N1CC(=O)N2[C@H](c3ccc(Cl)cc3Cl)c3[nH]c4ccccc4c3C[C@H]2C1=O |  | 30 | 260 |  |
| CN1CC(=O)N2[C@@H](c3ccc(Cl)cc3Cl)c3[nH]c4ccccc4c3C[C@@H]2C1=O | 90 | 65 | 1200 | 3260 |
| COC(=O)[C@@H]1Cc2c([nH]c3ccccc23)[C@H](c2ccc(Cl)cc2Cl)N1 | 55 | 50 |  |  |
| COC(=O)[C@H]1Cc2c([nH]c3ccccc23)[C@@H](c2ccc(Cl)c(Cl)c2)N1 | 78 | 43 | 1610 |  |
| COC(=O)[C@@H]1Cc2c([nH]c3ccccc23)[C@@H](c2ccc(Cl)cc2Cl)N1C(=O)CCl | 38 | 98 |  | 1240 |
| COC(=O)[C@@H]1Cc2c([nH]c3ccccc23)[C@H](c2ccc(Cl)c(Cl)c2)N1C(=O)CCl | 20 | 43 |  |  |
| CCN1CC(=O)N2[C@H](c3ccc(Cl)c(Cl)c3)c3[nH]c4ccccc4c3C[C@H]2C1=O | 78 | 50 | 2040 |  |
| CCCCN1CC(=O)N2[C@H](c3ccc(Cl)cc3Cl)c3[nH]c4ccccc4c3C[C@@H]2C1=O | 95 | 45 | 270 |  |
| CCN1C(=O)[C@@H]2Cc3c([nH]c4ccccc34)[C@H](c3c(Cl)cccc3Cl)N2C1=O | 37 | 52 |  |  |
| CCN1C(=O)[C@H]2Cc3c([nH]c4ccccc34)[C@H](c3ccc(Cl)cc3Cl)N2C1=O | 90 | 54 | 90 |  |
| CCN1CC(=O)N2[C@@H](c3c(Cl)cccc3Cl)c3[nH]c4ccccc4c3C[C@H]2C1=O | 28 | 24 |  |  |
| CN1CC(=O)N2[C@H](c3ccc(Cl)cc3Cl)c3[nH]c4ccccc4c3C[C@H]2C1=O | 95 | 23 | 50 |  |
| CCCCN1CC(=O)N2[C@H](c3ccc(Cl)cc3Cl)c3[nH]c4ccccc4c3C[C@H]2C1=O | 89 | 42 | 290 |  |
| CC(C)(C)N1CC(=O)N2[C@H](c3c(Cl)cccc3Cl)c3[nH]c4ccccc4c3C[C@@H]2C1=O | 21 | 16 |  |  |
| COC(=O)[C@@H]1Cc2c([nH]c3ccccc23)[C@H](c2c(Cl)cccc2Cl)N1 | 15 | 52 |  |  |
| COC(=O)[C@H]1Cc2c([nH]c3ccccc23)[C@H](c2ccc(Cl)cc2Cl)N1 | 40 | 78 |  | 6730 |

| SMILES | inhibition [1] [%] | inhibition at 10 µM (MDA-MB-231 [2]) [%] | IC50 [3] [nM] | IC50 (MDA-MB-231 [4]) [nM] |
| --- | --- | --- | --- | --- |
| CC(C)(C)N1C(=O)[C@@H]2Cc3c([nH]c4ccccc34)[C@H](c3c(Cl)cccc3Cl)N2C1=O | 25 | 15 |  |  |
| CCN1CC(=O)N2[C@@H](c3ccc(Cl)c(Cl)c3)c3[nH]c4ccccc4c3C[C@H]2C1=O | 67 | 35 | 3300 |  |
| CCN1C(=O)[C@@H]2Cc3c([nH]c4ccccc34)[C@H](c3ccc(Cl)cc3Cl)N2C1=O | 85 | 29 | 850 |  |
| COC(=O)[C@H]1Cc2c([nH]c3ccccc23)[C@H](c2ccc(Cl)c(Cl)c2)N1 | 50 | 100 |  | 4620 |
| COC(=O)[C@H]1Cc2c([nH]c3ccccc23)[C@@H](c2ccc(Cl)cc2Cl)N1 | 65 | 29 | 7200 |  |
| CCN1CC(=O)N2[C@@H](c3ccc(Cl)cc3Cl)c3[nH]c4ccccc4c3C[C@H]2C1=O | 85 | 52 | 990 |  |
| CN1CC(=O)N2[C@H](c3ccc(Cl)cc3Cl)c3[nH]c4ccccc4c3C[C@@H]2C1=O | 95 | 10 | 50 |  |
| CC(C)(C)N1C(=O)[C@H]2Cc3c([nH]c4ccccc34)[C@H](c3ccc(Cl)c(Cl)c3)N2C1=O | 65 | 58 | 6380 |  |
| CC(C)(C)N1CC(=O)N2[C@@H](c3ccc(Cl)cc3Cl)c3[nH]c4ccccc4c3C[C@@H]2C1=O |  |  | 1260 | 2920 |
| CC(C)(C)N1C(=O)[C@@H]2Cc3c([nH]c4ccccc34)[C@H](c3ccc(Cl)cc3Cl)N2C1=O | 75 | 22 | 4140 |  |
| COC(=O)[C@@H]1Cc2c([nH]c3ccccc23)[C@@H](c2ccc(Cl)cc2Cl)N1 | 82 | 28 | 570 |  |
| CCN1CC(=O)N2[C@H](c3ccc(Cl)cc3Cl)c3[nH]c4ccccc4c3C[C@H]2C1=O | 95 | 20 | 10 |  |
| COC(=O)[C@@H]1Cc2c([nH]c3ccccc23)[C@@H](c2ccc(Cl)c(Cl)c2)N1 | 24 | 48 |  |  |
| CC(C)(C)N1CC(=O)N2[C@@H](c3ccc(Cl)cc3Cl)c3[nH]c4ccccc4c3C[C@H]2C1=O | 78 |  | 1350 | 2590 |
| COC(=O)[C@@H]1Cc2c([nH]c3ccccc23)[C@H](c2ccc(Cl)cc2Cl)N1C(=O)CCl | 99 | 55 | 380 |  |
| CCN1C(=O)[C@@H]2Cc3c([nH]c4ccccc34)[C@@H](c3ccc(Cl)c(Cl)c3)N2C1=O | 90 | 18 | 300 |  |
| CCN1C(=O)[C@H]2Cc3c([nH]c4ccccc34)[C@H](c3ccc(Cl)c(Cl)c3)N2C1=O |  |  | 2860 |  |
| CCN1C(=O)[C@H]2Cc3c([nH]c4ccccc34)[C@@H](c3ccc(Cl)c(Cl)c3)N2C1=O | 95 | 50 | 150 |  |
| COC(=O)[C@H]1Cc2c([nH]c3ccccc23)[C@@H](c2ccc(Cl)cc2Cl)N1C(=O)CCl | 66 |  | 2300 | 560 |

| SMILES | inhibition [1] [%] | inhibition at 10 µM (MDA-MB-231 [2]) [%] | IC50 [3] [nM] | IC50 (MDA-MB-231 [4]) [nM] |
| --- | --- | --- | --- | --- |
| CCN1CC(=O)N2[C@H](c3ccc(Cl)c(Cl)c3)c3[nH]c4ccccc4c3C[C@@H]2C1=O | 80 | 30 | 1340 |  |
| CC(C)(C)N1CC(=O)N2[C@@H](c3ccc(Cl)c(Cl)c3)c3[nH]c4ccccc4c3C[C@@H]2C1=O | 30 | 40 |  |  |
| COC(=O)[C@@H]1Cc2c([nH]c3ccccc23)[C@H](c2c(Cl)cccc2Cl)N1C(=O)CCl | 67 | 30 | 730 |  |
| CC(C)(C)N1CC(=O)N2[C@H](c3ccc(Cl)cc3Cl)c3[nH]c4ccccc4c3C[C@@H]2C1=O | 94 | 15 | 190 |  |
| CCN1CC(=O)N2[C@H](c3c(Cl)cccc3Cl)c3[nH]c4ccccc4c3C[C@@H]2C1=O | 40 | 31 |  |  |
| COC(=O)[C@H]1Cc2c([nH]c3ccccc23)[C@H](c2ccc(Cl)cc2Cl)N1C(=O)CCl | 25 |  |  | 70 |
| COC(=O)[C@H]1Cc2c([nH]c3ccccc23)[C@@H](c2c(Cl)cccc2Cl)N1 | 25 |  |  |  |
| COC(=O)[C@H]1Cc2c([nH]c3ccccc23)[C@@H](c2ccc(Cl)c(Cl)c2)N1C(=O)CCl | 40 |  |  |  |
| CC(C)(C)N1CC(=O)N2[C@@H](c3ccc(Cl)c(Cl)c3)c3[nH]c4ccccc4c3C[C@H]2C1=O | 35 | 58 |  |  |
| CC(C)(C)N1CC(=O)N2[C@H](c3ccc(Cl)c(Cl)c3)c3[nH]c4ccccc4c3C[C@@H]2C1=O | 35 | 36 |  |  |
| CCN1C(=O)[C@H]2Cc3c([nH]c4ccccc34)[C@@H](c3c(Cl)cccc3Cl)N2C1=O | 18 | 55 |  |  |
| CC(C)(C)N1C(=O)[C@H]2Cc3c([nH]c4ccccc34)[C@@H](c3c(Cl)cccc3Cl)N2C1=O | 52 | 38 |  |  |
| CCN1CC(=O)N2[C@@H](c3ccc(Cl)c(Cl)c3)c3[nH]c4ccccc4c3C[C@@H]2C1=O | 45 | 44 |  |  |
| COC(=O)[C@@H]1Cc2c([nH]c3ccccc23)[C@@H](c2ccc(Cl)c(Cl)c2)N1C(=O)CCl | 40 | 55 |  |  |
| CC(C)(C)N1C(=O)[C@@H]2Cc3c([nH]c4ccccc34)[C@@H](c3ccc(Cl)c(Cl)c3)N2C1=O | 88 | 60 | 12 |  |
| COC(=O)[C@@H]1Cc2c([nH]c3ccccc23)[C@H](c2ccc(Cl)c(Cl)c2)N1 | 18 | 62 |  | 6980 |
| COC(=O)[C@H]1Cc2c([nH]c3ccccc23)[C@H](c2ccc(Cl)c(Cl)c2)N1C(=O)CCl | 30 | 50 |  |  |
| CCN1C(=O)[C@@H]2Cc3c([nH]c4ccccc34)[C@H](c3ccc(Cl)c(Cl)c3)N2C1=O |  |  | 8750 | 4780 |
